Assay outcomes (PubChem BioAssay)
Hits are enriched below; roughly 3.3% of the tested compounds scored in any of these assays.
E-selectin induc: induces E-selectin expression in human endothelial cells. P16581. HUVEC E-selectin immunofluorescence imaging; normalized: neutral wells 0, TNF-alpha wells 100. activation, % at 7.58 µM. 0.37% of 260,000 active. AID 686992;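 active means mean E-selectin-positive cell signal at least 10% of the positive control, reached in at least 60% of replicates, without over 20% cell loss; inconclusive means no rule given, readout overlaps actives, possibly toxicity-flagged; inactive means the rest, including those meeting only one limit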
Target sequence (P16581 whole entry, looked up): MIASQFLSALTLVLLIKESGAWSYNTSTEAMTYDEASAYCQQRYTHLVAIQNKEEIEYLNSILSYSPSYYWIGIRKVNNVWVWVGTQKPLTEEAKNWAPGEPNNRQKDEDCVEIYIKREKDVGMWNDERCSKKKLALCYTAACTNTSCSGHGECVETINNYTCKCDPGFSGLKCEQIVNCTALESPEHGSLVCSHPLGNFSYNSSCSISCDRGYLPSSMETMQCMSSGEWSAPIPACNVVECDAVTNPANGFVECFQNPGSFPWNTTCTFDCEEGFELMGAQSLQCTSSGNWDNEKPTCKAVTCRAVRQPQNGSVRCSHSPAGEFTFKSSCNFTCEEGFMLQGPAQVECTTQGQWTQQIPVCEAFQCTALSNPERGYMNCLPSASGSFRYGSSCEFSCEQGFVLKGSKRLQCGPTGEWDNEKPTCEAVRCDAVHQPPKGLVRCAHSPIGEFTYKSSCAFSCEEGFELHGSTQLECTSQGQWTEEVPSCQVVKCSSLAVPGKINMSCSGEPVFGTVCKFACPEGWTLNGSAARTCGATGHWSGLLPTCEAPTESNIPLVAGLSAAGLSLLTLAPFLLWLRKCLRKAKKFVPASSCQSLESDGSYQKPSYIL
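material = human umbilical vein endothelial cells (HUVEC), E-selectin induction | quantity = 3,000 cells/well | medium = EGM-2 growth medium on 0.1% gelatin-coated wells | technique = immunofluorescence imaging | read-out basis = % PE-positive cells | control set = TNF-alpha positive control, DMSO neutral control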
Xi reactivation: X-chromosome reactivation activator. AID 743238. XiGFP mouse fibroblasts, % GFP-positive cells imaging, 3 d; cells co-treated with 5-aza-dC sensitizer; scaled so ellipticine positive control = 100%. activation, % at 7.58 µM. 0.055% of 360,000 active;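 active means mean normalized replicate activation at least 10% and every replicate at or above 10%; inconclusive means only one of the two criteria met; inactive means mean below 10% and not all replicates reach 10%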
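Assay system: SV40-immortalized XiGFP fibroblast cells, line 68-5-11; buffer or medium: DMEM plus 5-aza-dC sensitizer; compound: one concentration, pinned; timing: compounds 3 days, fix/stain 15 min at room temperature; benchmarks: positive control ellipticine, 6 µM final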
DENV2 CPE rescue: protects cells from dengue virus 2 cytopathic effect; DENV2-infected cells, cytopathic effect rescue, plate reader; CPE inhibition, % at 9.99 µM; 1.7% of 350,000 active; in the data active means CPE inhibition above about 20%, passing the limit was not always enough; inconclusive means no clear call, values can overlap the other calls; tested in BHK-21 cells
FGF22 binding: shifts melting point of recombinant human FGF22; Q9HCT0; activity (Tm shift, normalised), % at 9.99 µM; 1.5% of 340,000 active; recombinant FGF22 thermal shift, SYPRO orange fluorescence; percent of sucrose octasulfate shift, DMSO zero;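 active means mean Tm shift, scaled 0 neutral to 100 positive control, at about 1.3% or above, every replicate too, limit read from the data; inconclusive means no clear call, values can overlap the other calls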
PglD DTNB: PglD (C. jejuni) enzyme inhibition; purified PglD enzyme, DTNB colorimetric CoA detection; inhibition, % at 12.5 µM; AID 602405; 0.098% of 360,000 active; in the data active means inhibition above about 16%, passing the limit was not always enough; inconclusive means no clear call, values can overlap the other calls
Statin myotox sup: protects C2C12 myotubes from simvastatin toxicity; ATP luminescence, 48 h; scaled: DMSO 0, geranylgeraniol control 100; rescue of ATP level, % at 7.49 µM; 0.78% of 330,000 active; AID 602340;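 active means mean ATP rescue above about 67%, or every replicate alone reaching that limit, limit read from the data, passing the limit was not always enough; inconclusive means no clear call, values can overlap the other calls; inactive means mean under the limit and some replicate under it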;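 further: myotubes were challenged with 10 µM simvastatin during compound exposure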
A number is an active result; . = inactive; ? = inconclusive; / = not tested or not shown.

SMILES | E-selectin induc | Xi reactivation | DENV2 CPE rescue | FGF22 binding | PglD DTNB | Statin myotox sup
CC(C)NC(=O)N(C)C[C@@H]1OCCCC[C@@H](C)Oc2ccc(NC(=O)Nc3ccc(F)cc3)cc2C(=O)N([C@H](C)CO)C[C@H]1C | . | . | . | . | . | /
O=S1(=O)C=C(N2CCCCC2)c2ccccc21 | / | / | / | / | . | 108
CNC[C@@H]1OCCCC[C@H](C)Oc2ccc(NC(=O)Nc3ccc4c(c3)OCO4)cc2C(=O)N([C@@H](C)CO)C[C@@H]1C | . | . | / | / | / | .
O=C(NCc1ccccc1Cl)[C@H]1[C@H](CO)[C@H]2Cn3c(cccc3=O)[C@H]2N1C(=O)C1CCCC1 | . | . | . | . | . | .
COc1ccc(NC(=S)N(C)CC2COc3ccccc3O2)cc1 (configuration not stated) | / | . | . | . | . | .
C[C@H](CO)N1C[C@H](C)[C@H](CN(C)S(=O)(=O)c2ccccc2)Oc2ccc(NC(=O)Nc3ccc(F)cc3)cc2CC1=O | 40.7 | . | . | . | . | .
Cc1ccc(-c2ccc3c(c2)O[C@H](CN(C)C(=O)Nc2ccc(C(F)(F)F)cc2)[C@H](C)CN([C@@H](C)CO)S3(=O)=O)cc1 | . | . | . | . | . | /
COCCNC(=O)CCC1CCN(C/C=C/c2ccccc2OC)CC1 | . | . | 29 | . | . | .
Cc1c(C#N)c(NC(=O)CCl)n(Cc2ccc(F)cc2)c1C | 41.7 | . | . | . | / | /
C[C@@H]1CN([C@H](C)CO)C(=O)c2cc(NC(=O)Cn3cnnn3)ccc2O[C@H]1CN(C)Cc1ccc(-c2ccccc2)cc1 | . | . | . | / | . | .
COc1ccc2c3c([nH]c2c1)[C@@H](CO)N(C(=O)CN(C)C)CC31CCN(Cc2cncnc2)CC1 | . | . | . | / | / | /
COc1ccc(N2CCN(C(=O)CSc3ccc([N+](=O)[O-])cc3)CC2)cc1 | / | . | . | . | / | /
C[C@H]1CN([C@@H](C)CO)C(=O)Cc2cc(NC(=O)Cc3cn(C)c4ccccc34)ccc2O[C@H]1CN(C)S(=O)(=O)c1ccc(F)cc1 | . | . | . | . | . | .
CCOC(=O)C1(CCCc2ccccc2)CCN(C(=O)c2cnc(C)cn2)CC1 | / | . | . | 44 | . | .
Cc1ccc(S(=O)(=O)N(C)C[C@H]2Oc3ncc(-c4ccccc4)cc3C(=O)N([C@H](C)CO)C[C@H]2C)cc1 | . | . | . | . | . | .
CCNC(=O)C[C@@H]1CC[C@@H]2[C@H](COC[C@@H](O)CN2C(=O)Nc2ccc3c(c2)OCO3)O1 | . | . | . | . | . | .
COCCNc1c([N+](=O)[O-])c(=O)n(-c2ccccc2)c2ccccc12 | / | . | / | / | / | /
O=C(c1cc(-c2ccc(Cl)cc2Cl)on1)N1CCCC1 | . | . | . | 43.6 | . | .
CC(=O)N(C)C[C@@H]1Oc2cc(-c3ccccc3)ccc2S(=O)(=O)N([C@H](C)CO)C[C@@H]1C | . | . | . | . | . | .
Cc1ccc(Cc2c(-c3ccccc3)nc3c4ccccc4ccn23)cc1 | . | . | . | . | / | /
O=C(CC(F)(F)F)N1C[C@@H]2[C@H](c3ccccc31)[C@@H](CO)N2C(=O)c1cccnc1 | . | . | 23 | . | . | .
COc1ccc([Si](C)(C)[C@H]2[C@H](CCO)O[C@@]3(C(=O)N(Cc4ccccc4)c4ccc(N5CCOC5=O)cc43)[C@@H]2C)cc1 | / | / | 20 | . | . | /
CCOC(=O)C1(Cc2ccccc2)CCN(Cc2cccc3nccnc23)CC1 | / | . | . | 44 | . | .
COc1ccc(C(C(N)=O)c2ncc(C(F)(F)F)cc2Cl)cc1OC (configuration not stated) | / | . | . | 43.4 | . | .
Cc1ccc([C@H]2C[C@H](O)[C@@H](n3cc(-c4ccc(F)cc4)nn3)CN2C(=O)c2cccs2)cc1 | / | . | . | . | . | .
SMILES | E-selectin induc | Xi reactivation | DENV2 CPE rescue | FGF22 binding | PglD DTNB | Statin myotox sup
C[C@@H]1CN([C@H](C)CO)C(=O)c2cc(NC(=O)Cn3cnnn3)ccc2O[C@@H]1CN(C)Cc1ccc(Cl)c(Cl)c1 | / | . | . | . | . | .
CCCC(=O)Nc1ccc2c(c1)C(=O)N(C)C[C@@H](OC)[C@@H](C)CN(Cc1ccc(-c3ccccn3)cc1)[C@H](C)CO2 | . | . | 27 | . | . | .
CN(C(=O)CS(=O)(=O)c1cn(CC(=O)N2CCCCC2)c2ccccc12)c1ccccc1 | . | . | 64 | . | . | .
Cc1nn(-c2ccccc2)c(C)c1/C=N/n1c(-c2ccc(Cl)cc2)n[nH]c1=S | / | . | . | . | / | /
O=C(COc1ccccc1)Nc1ccc(S(=O)(=O)N2CCCCCC2)cc1 | / | / | / | / | . | .
CCCCC(=O)NNC(=S)NC(=O)CCC | / | / | / | / | . | 112
NC(=O)CC(NC(=O)Cc1ccc(Br)cc1)c1ccc(NCc2ccc(F)cc2)c([N+](=O)[O-])c1 (configuration not stated) | . | . | / | 43.6 | . | .
CCCCOC(=O)CSc1nc(N)c(C#N)c(-c2ccc(OC)cc2)c1C#N | / | / | / | / | . | 90.2
C[C@@H]1CN([C@H](C)CO)C(=O)c2cc(NS(=O)(=O)c3ccc(Cl)cc3)ccc2O[C@@H](C)CCCCO[C@H]1CN(C)S(=O)(=O)c1ccc(F)cc1 | . | . | . | / | . | /
C[C@@H]1CCCCO[C@@H](CN(C)C(=O)Nc2ccc3c(c2)OCO3)[C@H](C)CN([C@H](C)CO)C(=O)c2cc(NC(=O)C3CCCCC3)ccc2O1 | . | . | . | . | . | /
CCCNC(=O)N(C)C[C@@H]1Oc2ncc(C3=CCCC3)cc2C(=O)N([C@H](C)CO)C[C@H]1C | 58 | . | . | . | . | .
CC(=O)N1CC2(C1)[C@H](c1ccc(-c3ccccc3C)cc1)[C@@H](CO)N2C(C)=O | / | . | / | / | / | /
O=C(COc1cccc2ccccc12)N/N=C/c1ccncc1 | / | . | . | 43 | . | .
Cc1noc(C)c1NC(=O)Nc1ccc2c(c1)CC(=O)N([C@H](C)CO)C[C@@H](C)[C@@H](CN(C)Cc1ccc(Cl)c(Cl)c1)O2 | . | . | . | . | . | ?
CCOC(=O)C1(CCOc2ccccc2)CCN(CCCn2cccn2)CC1 | / | . | . | 43 | / | /
CCOC(=O)C1(CCCc2ccccc2)CCN(C(=O)c2cc(C)nc(C)n2)CC1 | . | . | . | . | . | .
C[C@H]1CN([C@@H](C)CO)C(=O)c2cccc(NC(=O)Nc3cccc4ccccc34)c2O[C@H]1CN(C)C(=O)Nc1ccc(C(F)(F)F)cc1 | . | . | 32 | / | / | /
CN1CCN(S(=O)(=O)c2ccc(Cc3ccc(S(=O)(=O)N4CCN(C)CC4)cc3)cc2)CC1 | / | / | / | / | / | 81.8
COc1ccc(-n2c(SCC(=O)N3CCCCC3)nc(O)cc2=O)cc1 | / | / | / | / | . | 120
CC(C)NC(=O)N(C)C[C@@H]1Oc2ccc(NC(=O)Cc3cn(C)c4ccccc34)cc2C(=O)N([C@H](C)CO)C[C@@H]1C | . | . | . | . | . | .
C[C@@H]1CN([C@@H](C)CO)S(=O)(=O)c2ccc(/C=C/c3ccccc3)cc2O[C@H]1CN(C)Cc1ccc(C(=O)O)cc1 | . | . | . | . | . | .
COc1ccc(Cl)cc1NC(=O)CN1C(=O)CCS(=O)(=O)c2ccccc21 | / | / | / | / | . | .
